“Also recorded” adds a separate entry of the source. Like-named read-outs stand apart in the source and are kept apart here. Each block holds one compound with its values, some of them ahead of it.
What was measured:
[1] = test system: OM-hydrolyzing activity in human liver cytosol; type: biochemical
[2] = test system: OM-hydrolyzing activity in human intestinal cytosol; type: biochemical
human CMBL [3] = target: T1, human CMBL (Homo sapiens, UniProt Q96DG6); type: biochemical
T1 sequence (Q96DG6 1-245): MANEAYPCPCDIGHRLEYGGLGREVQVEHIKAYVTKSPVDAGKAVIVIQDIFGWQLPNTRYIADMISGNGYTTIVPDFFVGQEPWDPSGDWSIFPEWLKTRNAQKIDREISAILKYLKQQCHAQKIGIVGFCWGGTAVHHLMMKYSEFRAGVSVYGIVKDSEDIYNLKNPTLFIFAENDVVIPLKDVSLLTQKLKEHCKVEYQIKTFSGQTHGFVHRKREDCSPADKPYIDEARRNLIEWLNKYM

human plasma PON1 = conditions: cited from earlier work
human CMBL [4] = target: T1, human CMBL; assay: Ulifloxacin formation from prulifloxacin by recombinant CMBL; type: in vitro ADME; conditions: HEPES pH 7.4, 37 °C, CMBL-transfected mammalian cell lysate
[5] = OM hydrolysis in human liver microsomes, kinetic analysis; type: in vitro ADME
How it was run: (§1)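 Commercial human liver or intestinal subcellular fractions were incubated in 10 mM potassium phosphate (pH 7.4) at 37 °C with OM at 7.81–1000 μM. Protein was 0.05 mg/ml for liver and intestinal cytosols, 0.5 mg/ml for liver microsomes and 0.25 mg/ml for intestinal microsomes. Olmesartan was measured by C18 HPLC-UV at 254 nm, net of buffer-control hydrolysis. Km and Vmax came from nonlinear least-squares Michaelis–Menten fits of triplicates.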

plasma albumin = conditions: cited from earlier work
[6] = Prodrug in portal or circulating blood of rats; type: in vivo; conditions: data not shown
[7] = OM hydrolysis in human liver cytosol, kinetic analysis; type: in vitro ADME
How it was run: as §1

[8] = OM hydrolysis in human intestinal cytosol, kinetic analysis; type: in vitro ADME
How it was run: as §1

[9] = OM hydrolysis in human intestinal microsomes, kinetic analysis; type: in vitro ADME
How it was run: as §1

human CMBL [10] = target: T1, human CMBL; assay: Hydrolysis of typical esterase substrates by recombinant CMBL; type: biochemical; conditions: substrate 1 mM, CMBL-transfected cell lysate 0.05 mg protein/ml
[11] = test system: OM-hydrolyzing activity in human plasma; assay: Effect of esterase inhibitors on OM-hydrolyzing activity in human plasma; type: biochemical; conditions: OM 250 μM, 5 min
How it was run: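 Human plasma, diluted to 2.5 mg protein/ml, incubated 5 min with OM substrate (250 μM) plus one esterase inhibitor: BNPP, DFP, PCMB, eserine or PMSF at 1000 μM, or EDTA at 500 μM. Olmesartan formed was quantified by reversed-phase C18 HPLC with UV at 254 nm. Activity was expressed as formation rate. Means of duplicate determinations.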

human CMBL [12] = target: T1, human CMBL; assay: Hydrolysis of medoxomil prodrugs by recombinant CMBL; type: in vitro ADME; conditions: CMBL-transfected mammalian cell lysate, pH 7.4, 37 °C

SMILES: CNC(=O)Oc1ccc2c(c1)[C@]1(C)CCN(C)[C@@H]1N2C [eserine]
Inhibition of OM-hydrolyzing activity [1]: not inhibited
Inhibition of OM-hydrolyzing activity [2]: not inhibited
Inhibition of OM-hydrolyzing activity (human CMBL [3]): no inhibition

SMILES: Cc1oc(=O)oc1CN1CCN(c2cc3c(cc2F)c(=O)c(C(=O)O)c2n3C(C)S2)CC1 (centres unmarked) [prulifloxacin]
Hydrolysis by PON1 (human plasma PON1): hydrolyze
Enzymatic hydrolysis by recombinant human CMBL (human CMBL [4]): not enzymatically hydrolyzed; also recorded: not hydrolyzed at all

SMILES: O=S(=O)(F)Cc1ccccc1 [PMSF, Phenylmethylsulfonyl fluoride]
Inhibition of OM-hydrolyzing activity [1]: not inhibited
Inhibition of OM-hydrolyzing activity [2]: not inhibited
Inhibition of OM-hydrolyzing activity (human CMBL [3]): no inhibition

Km ([5]; human, liver microsomes, pH 7.4): 481 ± 23 µM
Prodrug detected in portal or circulating blood [6]: no prodrug was detected
Km ([7]; human, liver cytosol, pH 7.4): 160 ± 19 µM
Km ([8]; human, intestinal cytosol, pH 7.4): 193 ± 24 µM
Km ([9]; human, intestinal microsomes, pH 7.4): 236 ± 10 µM
SMILES: CCCc1nc(C(C)(C)O)c(C(=O)OCc2oc(=O)oc2C)n1Cc1ccc(-c2ccccc2-c2nnn[nH]2)cc1 [Olmesartan medoxomil]
Vmax ([5]; Liver microsomes, mean ± S.E.): 15.0 ± 0.3 nmol/min/mg protein
Hydrolysis by plasma albumin (plasma albumin): capable of hydrolyzing
Vmax ([7]; Liver cytosol, mean ± S.E.): 19.7 ± 0.8 nmol/min/mg protein
Vmax ([8]; Intestinal cytosol, mean ± S.E.): 45.1 ± 2.0 nmol/min/mg protein
Hydrolysis by PON1 (human plasma PON1; listed as OM): capable of hydrolyzing; also recorded: hydrolyze
Vmax ([9]; Intestinal microsomes, mean ± S.E.): 6.76 ± 0.11 nmol/min/mg protein

SMILES: CC(=O)Oc1ccc([N+](=O)[O-])cc1 [p-nitrophenyl acetate]
Hydrolysis by recombinant CMBL (human CMBL [10]): does not hydrolyze

Inhibition of OM-hydrolyzing activity ([11]; inhibitor 500 μM): almost completely inhibited
Inhibition of OM-hydrolyzing activity (human CMBL [3]): no inhibition
SMILES: O=C(O)CN(CCN(CC(=O)O)CC(=O)O)CC(=O)O [EDTA]
Inhibition of OM-hydrolyzing activity [1]: not inhibited
Inhibition of OM-hydrolyzing activity [2]: not inhibited

SMILES: CC(=O)SCC[N+](C)(C)C.[I-] [acetylthiocholine iodide]
Hydrolysis by recombinant CMBL (human CMBL [10]): does not hydrolyze

SMILES: CC(=O)Oc1ccccc1 [phenyl acetate]
Hydrolysis by recombinant CMBL (human CMBL [10]): does not hydrolyze

SMILES: O=[N+]([O-])c1ccc(OP(=O)(O)Oc2ccc([N+](=O)[O-])cc2)cc1 [BNPP, Bis-p-nitrophenylphosphate]
Inhibition of OM-hydrolyzing activity [1]: partially inhibited
Inhibition of OM-hydrolyzing activity [2]: partially inhibited
Inhibition of OM-hydrolyzing activity (human CMBL [3]): ~50%

Hydrolysis by recombinant CMBL (human CMBL [12]): readily hydrolyzed
SMILES: Cc1oc(=O)oc1COC(=O)[C@@H]1N2C(=O)[C@@H](NC(=O)[C@H](N)c3ccccc3)[C@H]2SC1(C)C [Lenampicillin]

SMILES: O=C(O)c1cc[c]([Hg][Cl])cc1 [PCMB, p-chloromercuribenzoate]
Inhibition of OM-hydrolyzing activity [1]: strongly inhibited
Inhibition of OM-hydrolyzing activity ([11]; inhibitor 1000 μM): almost completely inhibited
Inhibition of OM-hydrolyzing activity [2]: strongly inhibited
Inhibition of OM-hydrolyzing activity (human CMBL [3]): almost completely inhibited

Hydrolysis by recombinant CMBL (human CMBL [12]): readily hydrolyzed
SMILES: Cc1oc(=O)oc1COC(=O)C1=C([C@H]2CCCO2)S[C@@H]2[C@@H]([C@@H](C)O)C(=O)N12 [Faropenem medoxomil]
